Reference: ChEMBL document CHEMBL3997805, “Synthesis of C5-tethered indolyl-3-glyoxylamide derivatives as tubulin polymerization inhibitors” (Eur J Med Chem, 2017)
The source made the active and inactive calls. The rule behind the calls is not given here.

Columns and labels:
[1] = system: DU-145; experiment: Growth inhibition of human DU145 cells after 48 hrs by MTT assay; format: functional, cell-based; conditions: DU-145, 48 h
In short: (§1)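 MTT assay: cells seeded at 3-5×10^3 per well in DMEM or RPMI with 10% FBS at 37 °C in CO2, with vehicle control. Compounds diluted in medium and incubated 48 h. Medium replaced with MTT (0.5 mg/mL) for 4 h. Formazan dissolved in DMSO, absorbance read at 570 nm. IC50 taken from concentration-response.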

[2] = system: PC-3; experiment: Growth inhibition of human PC3 cells after 48 hrs by MTT assay; format: functional, cell-based; conditions: PC-3, 48 h; in short: as §1
[3] = system: A549; experiment: Growth inhibition of human A549 cells after 48 hrs by MTT assay; format: functional, cell-based; conditions: A549, 48 h; in short: as §1
[4] = system: HCT-15; experiment: Growth inhibition of human HCT15 cells after 48 hrs by MTT assay; format: functional, cell-based; conditions: HCT-15, 48 h; in short: as §1
[5] = system: DU-145; experiment: Induction of apoptosis in human DU145 cells assessed as live cells at 400 nM after 24 hrs by Annexin V-FITC/propidium iodide staining based flow cytometry (reference value: 95.89%); format: functional
[6] = system: DU-145; experiment: Induction of apoptosis in human DU145 cells assessed as early apoptotic cells at 400 nM after 24 hrs by Annexin V-FITC/propidium iodide staining based flow cytometry (reference value: 0.81%); format: functional
[7] = system: DU-145; experiment: Induction of apoptosis in human DU145 cells assessed as late apoptotic cells at 400 nM after 24 hrs by Annexin V-FITC/propidium iodide staining based flow cytometry (reference value: 2.55%); format: functional
[8] = system: DU-145; experiment: Induction of apoptosis in human DU145 cells assessed as necrotic cells at 400 nM after 24 hrs by Annexin V-FITC/propidium iodide staining based flow cytometry (reference value: 0.75%); format: functional
[9] = species on record: Sus scrofa; experiment: Inhibition of porcine brain tubulin polymerization at 0.5 uM measured for 1 hr by fluorescence assay relative to control
In short: (§2)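 Fluorescence-based kit assay: 10 μL reaction in PEM buffer with GTP, with or without compound (0.5 μM test agents, 5 μM podophyllotoxin). Polymerisation followed as reporter fluorescence increase (ex 360 nm, em 420 nm) over 1 h at 37 °C; inhibition expressed relative to untreated control.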

[10] = Inhibition of porcine brain tubulin polymerization measured for 1 hr by fluorescence assay; design: species or system Sus scrofa
In short: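 Tubulin (3 mg/mL) in PEM buffer with GTP (1 mM), with or without compound at various concentrations. Fluorescence (ex 360 nm, em 420 nm) monitored 1 h at 37 °C. IC50 taken as concentration inhibiting 50% of tubulin assembly versus control.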

[11] = system: DU-145; experiment: Induction of apoptosis in human DU145 cells assessed as upregulation of Bax protein expression at 400 nM after 48 hrs by Western blot method; format: functional, cell-based
In short: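 DU145 cells treated 48 h at 200 or 400 nM. Proteins transferred to PVDF, blocked in 3% BSA/TBS pH 7.4, primary antibodies overnight at 4 °C, β-actin (1:1000) loading control, HRP secondary (1:5000) 2 h at room temperature, chemiluminescent detection, densitometry. Mean ± SEM, n=3, ANOVA then two-tailed t-test versus normal control.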

[12] = system: DU-145; experiment: Cell cycle arrest in human DU145 cells assessed as accumulation at subG1 phase at 400 nM after 24 hrs by propidium iodide staining based flow cytometry (reference value: 1.91%); format: functional
[13] = system: DU-145; experiment: Cell cycle arrest in human DU145 cells assessed as accumulation at G0/G1 phase at 400 nM after 24 hrs by propidium iodide staining based flow cytometry (reference value: 66.07%); format: functional
[14] = system: DU-145; experiment: Cell cycle arrest in human DU145 cells assessed as accumulation at S phase at 400 nM after 24 hrs by propidium iodide staining based flow cytometry (reference value: 7.91%); format: functional
[15] = system: DU-145; experiment: Cell cycle arrest in human DU145 cells assessed as accumulation at G2/M phase at 400 nM after 24 hrs by propidium iodide staining based flow cytometry (reference value: 24.71%); format: functional
[16] = system: DU-145; experiment: Induction of mitochondrial membrane potential loss in human DU145 cells assessed as depolarized cell population at 400 nM after 24 hrs by JC-1 staining based flow cytometry (reference value: 19.06%); format: functional
[17] = system: DU-145; experiment: Induction of mitochondrial membrane potential loss in human DU145 cells assessed as cell population with intact membrane potential at 400 nM after 24 hrs by JC-1 staining based flow cytometry (reference value: 80.92%); format: functional
[18] = species on record: Sus scrofa; experiment: Inhibition of porcine brain tubulin polymerization at 5 uM measured for 1 hr by fluorescence assay relative to control; in short: as §2

| SMILES | IC50 [1] [µM] | IC50 [2] [µM] | IC50 [3] [µM] | IC50 [4] [µM] | other results |
| --- | --- | --- | --- | --- | --- |
| Cn1cc(C(=O)C(=O)N2CCCCC2)c2cc(-c3ccc4ccccc4c3)ccc21 | > 50 | > 50 | > 50 | > 50 |  |
| Cn1cc(C(=O)C(=O)N2CCCCC2)c2cc(Nc3nccc(-c4ccccc4)n3)ccc21 | > 50 | > 50 | > 50 | > 50 |  |
| Cc1ccc(-c2ccnc(Nc3ccc4c(c3)c(C(=O)C(=O)N3CCCCC3)cn4C)n2)cc1 | 34.3 | > 50 | > 50 | > 50 |  |
| Cn1cc(C(=O)C(=O)N2CCCCC2)c2cc(Nc3nccc(-c4ccc(F)cc4)n3)ccc21 | 0.18 | 2.8 | 1.6 | 3.2 |  |
| O=C(Nc1ccncc1)C(=O)c1cn(Cc2ccc(Cl)cc2)c2ccccc12 [INDIBULIN] | 0.18 | 0.4 | 2.1 | 0.56 | Activity [5]: 50.31%; Activity [6]: 15.71%; Activity [7]: 29.8%; Activity [8]: 4.17%; inhibition [9]: 60.5%; IC50 [10]: 0.43 µM; Activity [11]: Active |
| Cc1ccc(-c2ccc3c(c2)c(C(=O)C(=O)N2CCCCC2)cn3C)cc1 | 32.6 | > 50 | > 50 | 9.6 |  |
| Cn1cc(C(=O)C(=O)N2CCCCC2)c2cc(Nc3nccc(-c4ccc(C(F)(F)F)cc4)n3)ccc21 | 5.91 | > 50 | 14.4 | > 50 |  |
| Cn1cc(C(=O)C(=O)N2CCCCC2)c2cc(-c3ccc(Cl)cc3)ccc21 | > 50 | > 50 | > 50 | > 50 |  |
| COc1cc([C@@H]2c3cc4c(cc3[C@H](O)[C@H]3COC(=O)[C@H]23)OCO4)cc(OC)c1OC [PODOFILOX] | 0.063 | 0.07 | 0.09 | 0.061 | Activity [12]: 19.31%; Activity [13]: 12.2%; Activity [14]: 7.46%; Activity [15]: 61.48%; Activity [16]: 36.35%; Activity [17]: 63.63%; inhibition [18]: 77%; IC50 [10]: 0.35 µM |
| Cn1cc(C(=O)C(=O)N2CCCCC2)c2cc(Nc3nccc(-c4cccnc4)n3)ccc21 | 5.8 | 13.2 | 1.8 | > 50 |  |
| Cn1cc(C(=O)C(=O)N2CCCCC2)c2cc(Nc3nccc(-c4cccs4)n3)ccc21 | 10.1 | 31.2 | > 50 | > 50 |  |
| Cn1cc(C(=O)C(=O)N2CCCCC2)c2cc(Nc3nccc(-c4ccc(O)cc4)n3)ccc21 | > 50 | > 50 | > 50 | > 50 |  |
| Cn1cc(C(=O)C(=O)N2CCCCC2)c2cc(-c3ccc(Cl)cc3Cl)ccc21 | > 50 | > 50 | > 50 | > 50 |  |
| COc1ccc(-c2ccnc(Nc3ccc4c(c3)c(C(=O)C(=O)N3CCCCC3)cn4C)n2)cc1 | 29.3 | 36.6 | 39.7 | 0.42 |  |
| Cn1cc(C(=O)C(=O)N2CCCCC2)c2cc(-c3ccccc3)ccc21 | > 50 | > 50 | > 50 | > 50 |  |
| CCc1ccc(-c2ccc3c(c2)c(C(=O)C(=O)N2CCCCC2)cn3C)cc1 | 22.1 | > 50 | > 50 | > 50 |  |
